In ChEMBL document CHEMBL4359879, “Synthesis and evaluation of 2-carboxy indole derivatives as potent and selective anti-leukemic agents” (Eur J Med Chem, 2019):

Legend:
HL-60 [1] = assay: Antiproliferative activity against human HL60 cells assessed as reduction in cell viability after 48 hrs by MTT assay; details: HL-60, 48 h
HL-60 [2] = assay: Effect on human HL60 cells assessed as fold change in ATP6AP1L gene expression at 1.085 uM incubated for 6 hrs by microarray-based method; type: functional
Summary of the method: (§1)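 HL60 cells were treated in triplicate with 1.085 µM or vehicle for 6 h. Total RNA was extracted with on-column DNase treatment and profiled on expression arrays.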

RS4-11 = assay: Induction of apoptosis in human RS4:11 cells assessed as accumulation of cells at sub G2 phase at 300 nM incubated for 18 hrs in presence of PARP antibody by immunofluorescent staining based flow cytometric analysis relative to control; type: functional
Summary of the method: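 RS4;11 cells treated with 300 nM or DMSO vehicle for 18 h, then pulsed with 10 μM BrdU for 1 h. Harvested cells immunostained for BrdU/PI (cell cycle), γH2AX (DNA damage) and PARP (apoptosis). Multicolor flow cytometry gated G1, sub-G2-like, G2/M and sub-G0/G1 populations.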

HL-60 [3] = assay: Effect on human HL60 cells assessed as fold change in RAB39B gene expression at 1.085 uM incubated for 6 hrs by microarray-based method; type: functional
Summary of the method: as §1

HL-60 [4] = assay: Induction of cell cycle arrest in human HL60 cells assessed as accumulation of cells at G2/M phase at EC50 incubated for 12 hrs by PI staining based flow cytometric analysis (reference value: 23.0%); type: functional
Tubulin (Homo sapiens) = Tubulin (Homo sapiens) (UniProt P68371+Q9H4B7+P0DPH7+P68366+Q13509+Q71U36+P04350+Q3ZCM7+P07437+P68363+Q9BQE3+Q6PEY2+Q13885+Q9BVA1+Q9BUF5); assay: Inhibition of tubulin polymerization in human HL60 cells at 300 nM by Western blot analysis; type: cell-based; details: TDE = time-dependent effect
Summary of the method: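 Leukemia cells (RS4;11, CEM, HL60) treated with 300 nM for 0, 15, 30, 60 and 360 min. Western blotting for β-tubulin and p53, with lamin B1 as loading control and chemiluminescent detection.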

T-cell = assay: Cytotoxicity against phytohemagglutinin and interleukin-2-stimulated T-lymphocytes (unknown origin) up to 100 uM after 48 hrs by MTT assay; type: cell-based
Summary of the method: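 Post-ficoll lymphocytes from healthy donors were grown in RPMI-1640 with 10% FBS and stimulated overnight with phytohemagglutinin (25 µL/mL) plus IL-2 (50 U/mL). They were then exposed to decreasing concentrations for 48 h. Viability was measured by MTT (0.5 mg/ml final, 4 h), with SDS/HCl solubilization and absorbance at 570/620 nm, as survival relative to controls.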

EC90 (HL-60 [1]): 1000 nM
inhibition (Tubulin (Homo sapiens)): Tde
Structure (SMILES): COC(=O)c1[nH]c2cc(OC)ccc2c1-c1ccc(C(F)(F)F)cc1
fold change (FC) (HL-60 [2]): -1.53
Activity (RS4-11): 3.5%
fold change (FC) (HL-60 [3]): -1.53
Activity (HL-60 [4]): 48%
Activity (T-cell): Non-Toxic
